Data published in ChEMBL document CHEMBL1151856, “Novel, potent, and radio-iodinatable somatostatin receptor 1 (sst1) selective analogues” (J Med Chem, 2009).
Active and inactive are the calls of the source. No cut-off for these calls is given here. Positions of bridges follow the written chain, without caps; N, C: chain ends. Non-standard residues stand in square brackets, D forms with d. Residues, ends and D or L forms follow the SMILES beside them. Phe(4-CH2NHiPr) = CC(C)NCc1ccc(C[C@H](N)C(=O)O)cc1

Tests used:
[1] = target: T1, Somatostatin receptor type 1 (Homo sapiens, UniProt P30872); assay: Displacement of [125I]LTT-SRIF-28 from human sst1 receptor by autoradiography
T1 sequence (P30872 whole entry): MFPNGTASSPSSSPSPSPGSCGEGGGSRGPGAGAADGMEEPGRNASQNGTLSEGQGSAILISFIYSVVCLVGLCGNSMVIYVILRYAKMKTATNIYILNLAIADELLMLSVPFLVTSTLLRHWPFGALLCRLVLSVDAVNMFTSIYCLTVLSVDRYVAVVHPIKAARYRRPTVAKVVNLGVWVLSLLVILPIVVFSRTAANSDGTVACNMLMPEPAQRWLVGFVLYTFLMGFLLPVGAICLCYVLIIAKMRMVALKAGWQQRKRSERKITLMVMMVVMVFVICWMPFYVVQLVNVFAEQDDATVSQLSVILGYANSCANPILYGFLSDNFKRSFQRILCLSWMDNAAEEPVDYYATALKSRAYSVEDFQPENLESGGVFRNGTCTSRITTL
Outline: (§1)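 Competition autoradiography on 20-μm cryostat sections of membrane pellets from cells expressing each cloned receptor. Buffer was 170 mM Tris-HCl pH 8.2 with 1% BSA, bacitracin and 10 mM MgCl2. Cold washes, 1-week film exposure, image quantification against isotope standards, IC50 derived.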

[2] = target: Somatostatin receptor type 2 (Homo sapiens, UniProt P30874); assay: Displacement of [125I]LTT-SRIF-28 from human sst2 receptor by autoradiography; outline: as §1
Somatostatin receptor type 2, sequence (P30874 whole entry): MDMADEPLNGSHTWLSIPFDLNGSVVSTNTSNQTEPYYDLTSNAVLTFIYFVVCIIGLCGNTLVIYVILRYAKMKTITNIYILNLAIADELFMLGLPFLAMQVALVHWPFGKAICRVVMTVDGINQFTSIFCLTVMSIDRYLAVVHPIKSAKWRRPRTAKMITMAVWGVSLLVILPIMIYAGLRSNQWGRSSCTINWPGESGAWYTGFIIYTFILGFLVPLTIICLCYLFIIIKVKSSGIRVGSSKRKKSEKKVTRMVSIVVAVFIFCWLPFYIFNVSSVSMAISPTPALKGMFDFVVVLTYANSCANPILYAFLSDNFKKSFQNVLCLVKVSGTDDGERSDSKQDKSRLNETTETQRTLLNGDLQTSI

[3] = target: Somatostatin receptor type 4 (Homo sapiens, UniProt P31391); assay: Displacement of [125I]LTT-SRIF-28 from human sst4 receptor by autoradiography
Somatostatin receptor type 4, sequence (P31391 whole entry): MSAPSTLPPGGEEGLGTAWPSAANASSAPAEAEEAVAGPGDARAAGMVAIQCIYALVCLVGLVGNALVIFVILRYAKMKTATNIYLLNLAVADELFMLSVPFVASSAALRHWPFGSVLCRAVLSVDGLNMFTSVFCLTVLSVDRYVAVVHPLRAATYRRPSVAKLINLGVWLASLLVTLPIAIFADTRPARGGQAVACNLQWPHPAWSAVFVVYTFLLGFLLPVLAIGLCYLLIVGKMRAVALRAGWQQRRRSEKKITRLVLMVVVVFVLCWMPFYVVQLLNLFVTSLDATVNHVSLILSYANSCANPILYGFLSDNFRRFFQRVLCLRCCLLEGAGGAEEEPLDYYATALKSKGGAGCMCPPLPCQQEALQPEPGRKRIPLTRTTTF

[4] = target: Somatostatin receptor type 5 (Homo sapiens, UniProt P35346); assay: Displacement of [125I]LTT-SRIF-28 from human sst5 receptor by autoradiography; outline: as §1
Somatostatin receptor type 5, sequence (P35346 whole entry): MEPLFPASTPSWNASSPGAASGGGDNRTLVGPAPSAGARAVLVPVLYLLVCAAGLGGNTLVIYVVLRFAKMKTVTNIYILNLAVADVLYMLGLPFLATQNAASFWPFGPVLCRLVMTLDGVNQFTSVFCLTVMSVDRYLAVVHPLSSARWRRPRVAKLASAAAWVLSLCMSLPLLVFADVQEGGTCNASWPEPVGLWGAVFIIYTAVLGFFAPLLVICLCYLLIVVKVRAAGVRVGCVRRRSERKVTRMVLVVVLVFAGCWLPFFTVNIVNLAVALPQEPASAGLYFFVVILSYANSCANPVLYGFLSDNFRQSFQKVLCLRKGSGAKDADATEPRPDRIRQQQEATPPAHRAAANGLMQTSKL

[5] = target: T1, Somatostatin receptor type 1; assay: Agonist activity at human sst1 receptor expressed in Chinese hamster CCL39 cells by luciferase reporter gene assay relative to somatostatin-14; format: functional, cell-based
[6] = target: Somatostatin receptor type 3 (Homo sapiens, UniProt P32745); assay: Displacement of [125I]LTT-SRIF-28 from human sst3 receptor by autoradiography; outline: as §1
Somatostatin receptor type 3, sequence (P32745 whole entry): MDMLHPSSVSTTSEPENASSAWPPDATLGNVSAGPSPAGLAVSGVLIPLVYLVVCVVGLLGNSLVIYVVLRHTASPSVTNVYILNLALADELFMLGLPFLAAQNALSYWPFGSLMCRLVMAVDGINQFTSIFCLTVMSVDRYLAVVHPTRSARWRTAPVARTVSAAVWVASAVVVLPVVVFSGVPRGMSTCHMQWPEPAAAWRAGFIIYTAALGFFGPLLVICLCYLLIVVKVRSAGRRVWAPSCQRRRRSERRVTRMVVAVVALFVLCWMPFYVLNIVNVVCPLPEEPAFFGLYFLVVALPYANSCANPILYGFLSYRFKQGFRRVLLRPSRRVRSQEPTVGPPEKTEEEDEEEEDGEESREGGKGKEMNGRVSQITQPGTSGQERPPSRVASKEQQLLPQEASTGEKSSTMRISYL

| Structure (SMILES) | IC50 [1] | IC50 [2] | IC50 [3] | IC50 [4] | Activity [5] | IC50 [6] | EC50 [5] |
| --- | --- | --- | --- | --- | --- | --- | --- |
| C[C@@H](O)[C@H](NC(=O)[C@@H]1CSSC[C@H](NC(=O)[C@H](N)Cc2ccccc2)C(=O)N[C@@H](Cc2ccccc2)C(=O)N[C@H](Cc2c[nH]c3ccccc23)C(=O)N[C@@H](CCCCN)C(=O)N[C@@H]([C@@H](C)O)C(=O)N1)C(N)=O | > 1000 nM | – | – | – | – | – | – |
| CC(C)NCc1ccc(C[C@@H]2NC(=O)[C@@H](N(C)C(=O)c3ccc4ccccc4c3)NC(=O)[C@H](Cc3ccccc3)NC(=O)[C@H](N)CSSC[C@@H](C(=O)N[C@@H](Cc3ccc4ccccc4c3)C(N)=O)NC(=O)[C@H](Cc3ccccc3)NC2=O)cc1 (single isomer, unassigned) | – | – | – | – | Active | – | – |
| CC(C)NCc1ccc(C[C@@H]2NC(=O)[C@@H](Cc3c[nH]c4ccccc34)NC(=O)[C@H](Cc3ccccc3)NC(=O)[C@@H](NC(=O)[C@H](N)Cc3ccccc3)CSSC[C@@H](C(=O)N[C@H](C(N)=O)[C@@H](C)O)NC(=O)[C@H](Cc3ccccc3)NC2=O)cc1 (H-[dF]CF[dW][Phe(4-CH2NHiPr)]FCT-NH2; disulfide 2-7) | 14 nM | > 1000 nM | – | > 1000 nM | – | 72 nM | – |
| CC(C)NCc1ccc(C[C@@H]2NC(=O)[C@@H](N(C)C(=O)c3ccc4ccccc4c3)NC(=O)[C@H](Cc3ccccc3)NC(=O)[C@@H](NC(=O)[C@H](N)Cc3ccc(O)cc3)CSSC[C@@H](C(=O)N[C@H](C(N)=O)[C@@H](C)O)NC(=O)[C@H](Cc3ccccc3)NC2=O)cc1 | – | > 1000 nM | 27 nM | > 1000 nM | – | 158 nM | – |
| CC(C)NCc1ccc(C[C@@H]2NC(=O)[C@H](N(C)C(=O)c3ccc4ccccc4c3)NC(=O)[C@H](Cc3ccccc3)NC(=O)[C@@H](N)CSSC[C@@H](C(=O)N[C@H](C(N)=O)[C@@H](C)O)NC(=O)[C@H](Cc3ccccc3)NC2=O)cc1 | 37 nM | > 1000 nM | – | > 1000 nM | – | 253 nM | – |
| CC(C)NCc1ccc(C[C@@H]2NC(=O)[C@@H](Cc3c[nH]c4ccccc34)NC(=O)[C@H](Cc3ccccc3)NC(=O)[C@@H](N)CSSC[C@@H](C(=O)N[C@H](C(N)=O)[C@@H](C)O)NC(=O)[C@H](Cc3ccccc3)NC2=O)cc1 (H-CF[dW][Phe(4-CH2NHiPr)]FCT-NH2; disulfide 1-6) | 108 nM | > 1000 nM | – | > 1000 nM | – | > 1000 nM | – |
| CC(C)NCc1ccc(C[C@@H]2NC(=O)[C@@H](Cc3c[nH]c4ccccc34)NC(=O)[C@H](Cc3ccccc3)NC(=O)[C@H](Cc3ccccc3)NC(=O)[C@H](CCCCN)NC(=O)[C@@H](N)CSSC[C@@H](C(=O)O)NC(=O)[C@H](CO)NC(=O)[C@H]([C@@H](C)O)NC(=O)[C@H](Cc3ccc(O)c([125I])c3)NC(=O)[C@H]([C@@H](C)O)NC2=O)cc1 | 3.6 nM | – | – | – | – | – | – |
| CC(C)NCc1ccc(C[C@@H]2NC(=O)[C@@H](N(C)C(=O)c3ccc4ccccc4c3)NC(=O)[C@H](Cc3ccccc3)NC(=O)[C@H](Cc3ccccc3)NC(=O)[C@H](CCCCN)NC(=O)[C@@H](N)CSSC[C@@H](C(=O)O)NC(=O)[C@H](CO)NC(=O)[C@H]([C@@H](C)O)NC(=O)[C@H](Cc3ccc(O)cc3)NC(=O)[C@H]([C@@H](C)O)NC2=O)cc1 | 3.3 nM | > 1000 nM | 562 nM | > 1000 nM | – | > 1000 nM | – |

The next lines start with the values.

| IC50 [1] | IC50 [2] | IC50 [3] | IC50 [4] | Activity [5] | IC50 [6] | EC50 [5] | Structure (SMILES) |
| --- | --- | --- | --- | --- | --- | --- | --- |
| 8.2 nM | > 1000 nM | 270 nM | > 1000 nM | Active | 410 nM | – | CC(C)NCc1ccc(C[C@@H]2NC(=O)[C@@H](N(C)C(=O)c3ccc4ccccc4c3)NC(=O)[C@H](Cc3ccccc3)NC(=O)[C@H](NC(=O)[C@@H](N)Cc3ccc(O)cc3)CSSC[C@@H](C(=O)N[C@@H](Cc3ccc4ccccc4c3)C(N)=O)NC(=O)[C@H](Cc3ccccc3)NC2=O)cc1 |
| 189 nM | > 1000 nM | > 1000 nM | > 1000 nM | – | 463 nM | – | CC(C)NCc1ccc(C[C@@H]2NC(=O)[C@H](N(C)C(=O)c3ccc4ccccc4c3)NC(=O)[C@H](Cc3ccccc3)NC(=O)[C@H](NC(=O)[C@@H](N)Cc3ccc(O)cc3)CSSC[C@@H](C(=O)N[C@@H](Cc3ccc4ccccc4c3)C(N)=O)NC(=O)[C@H](Cc3ccccc3)NC2=O)cc1 |
| – | > 1000 nM | > 1000 nM | – | Active | > 1000 nM | – | CC(C)NCc1ccc(C[C@@H]2NC(=O)[C@@H](Cc3c[nH]c4ccccc34)NC(=O)[C@H](Cc3ccccc3)NC(=O)[C@H](Cc3ccccc3)NC(=O)[C@H](CCCCN)NC(=O)[C@@H](NC(=O)[C@@H](N)Cc3ccc(O)cc3)CSSC[C@@H](C(=O)O)NC(=O)[C@H](CO)NC(=O)[C@H]([C@@H](C)O)NC(=O)[C@H](Cc3ccccc3)NC(=O)[C@H]([C@@H](C)O)NC2=O)cc1 (H-YCKFF[dW][Phe(4-CH2NHiPr)]TFTSC-OH; disulfide 2-12) |
| 1 nM | > 1000 nM | 95 nM | > 1000 nM | Active | 681 nM | 3.9 nM | CC(C)NCc1ccc(C[C@@H]2NC(=O)[C@@H](N(C)C(=O)c3ccc4ccccc4c3)NC(=O)[C@H](Cc3ccccc3)NC(=O)[C@@H](N)CSSC[C@@H](C(=O)N[C@H](C(N)=O)[C@@H](C)O)NC(=O)[C@H](Cc3ccccc3)NC2=O)cc1 |
| 530 nM | > 1000 nM | > 1000 nM | > 1000 nM | – | > 1000 nM | – | CC(C)NCc1ccc(C[C@@H]2NC(=O)[C@H](N(C)C(=O)c3ccc4ccccc4c3)NC(=O)[C@H](Cc3ccccc3)NC(=O)[C@@H](N)CSSC[C@@H](C(N)=O)NC(=O)[C@H](Cc3ccc(O)cc3)NC2=O)cc1 |
| 150 nM | > 1000 nM | > 1000 nM | > 1000 nM | – | 60 nM | – | CC(C)NCc1ccc(C[C@@H]2NC(=O)[C@@H](Cc3c[nH]c4ccccc34)NC(=O)[C@H](Cc3ccccc3)NC(=O)[C@@H](NC(=O)[C@@H](N)Cc3ccc(O)cc3)CSSC[C@@H](C(=O)N[C@H](C(N)=O)[C@@H](C)O)NC(=O)[C@H](Cc3ccccc3)NC(=O)[C@H]([C@@H](C)O)NC2=O)cc1 (H-YCF[dW][Phe(4-CH2NHiPr)]TFCT-NH2; disulfide 2-8) |
| 189 nM | > 1000 nM | 932 nM | > 1000 nM | – | 789 nM | – | CC(C)NCc1ccc(C[C@@H]2NC(=O)[C@@H](Cc3c[nH]c4ccccc34)NC(=O)[C@H](Cc3ccccc3)NC(=O)[C@H](Cc3ccccc3)NC(=O)[C@H](CCCCN)NC(=O)[C@@H](N)CSSC[C@@H](C(=O)O)NC(=O)[C@H](Cc3ccccc3)NC(=O)[C@H]([C@@H](C)O)NC2=O)cc1 (H-CKFF[dW][Phe(4-CH2NHiPr)]TFC-OH; disulfide 1-9) |
| – | > 1000 nM | > 1000 nM | > 1000 nM | – | > 1000 nM | – | CC(C)NCc1ccc(C[C@@H]2NC(=O)[C@H](N(C)C(=O)c3ccc4ccccc4c3)NC(=O)[C@H](Cc3ccccc3)NC(=O)[C@@H](NC(=O)[C@H](N)Cc3ccc(O)cc3)CSSC[C@@H](C(=O)N[C@H](C(N)=O)[C@@H](C)O)NC(=O)[C@H](Cc3ccccc3)NC2=O)cc1 |
| > 1000 nM | > 1000 nM | > 1000 nM | > 1000 nM | – | > 1000 nM | – | CC(C)NCc1ccc(C[C@@H]2NC(=O)[C@@H](Cc3c[nH]c4ccccc34)NC(=O)[C@H](Cc3ccccc3)NC(=O)[C@H](Cc3ccccc3)NC(=O)[C@@H](N)CSSC[C@@H](C(=O)O)NC(=O)[C@H](Cc3ccccc3)NC(=O)[C@H]([C@@H](C)O)NC2=O)cc1 (H-CFF[dW][Phe(4-CH2NHiPr)]TFC-OH; disulfide 1-8) |
| 4.7 nM | > 1000 nM | – | > 1000 nM | Active | 252 nM | – | CC(C)NCc1ccc(C[C@@H]2NC(=O)[C@@H](N(C)C(=O)c3ccc4ccccc4c3)NC(=O)[C@H](Cc3ccccc3)NC(=O)[C@@H](N)CSSC[C@@H](C(N)=O)NC(=O)[C@H](Cc3ccc(O)cc3)NC2=O)cc1 |
| 31 nM | > 1000 nM | > 1000 nM | > 1000 nM | – | 150 nM | – | CC(C)NCc1ccc(C[C@@H]2NC(=O)[C@@H](Cc3c[nH]c4ccccc34)NC(=O)[C@H](Cc3ccccc3)NC(=O)[C@H](Cc3ccccc3)NC(=O)[C@H](CCCCN)NC(=O)[C@@H](N)CSSC[C@@H](C(=O)O)NC(=O)[C@H](CO)NC(=O)[C@H]([C@@H](C)O)NC(=O)[C@H](Cc3ccccc3)NC(=O)[C@H]([C@@H](C)O)NC2=O)cc1 (H-CKFF[dW][Phe(4-CH2NHiPr)]TFTSC-OH; disulfide 1-11) |
